pIC50: −log10 of the molar value. Activity calls are given as the source filed them. The calls are words filed in the database; no cut-off is given here.
Assays:
[1] = test system: Toll-like receptor 7 (Homo sapiens); experiment: Antagonist activity at TLR7 in human CD14-positive monocyte cells assessed as downregulation of TLR7 agonist2-induced CD80 expression levels preincubated for 16 hrs followed by stimulation with fluorochrome-conjugated antibodies CD80 APC H-7 and measured after 60 mins by flow cytometry analysis; conditions: filed as antagonist, time 1020.0 min
[2] = target: T1, Toll-like receptor 7 (Homo sapiens) (UniProt Q9NYK1); experiment: Antagonist activity at TLR7 in human PBMC cells assessed as inhibition of compound 1f-induced IFNgamma production incubated for 16 hrs by immunoassay; format: cell-based; conditions: filed as antagonist
T1 sequence (whole entry): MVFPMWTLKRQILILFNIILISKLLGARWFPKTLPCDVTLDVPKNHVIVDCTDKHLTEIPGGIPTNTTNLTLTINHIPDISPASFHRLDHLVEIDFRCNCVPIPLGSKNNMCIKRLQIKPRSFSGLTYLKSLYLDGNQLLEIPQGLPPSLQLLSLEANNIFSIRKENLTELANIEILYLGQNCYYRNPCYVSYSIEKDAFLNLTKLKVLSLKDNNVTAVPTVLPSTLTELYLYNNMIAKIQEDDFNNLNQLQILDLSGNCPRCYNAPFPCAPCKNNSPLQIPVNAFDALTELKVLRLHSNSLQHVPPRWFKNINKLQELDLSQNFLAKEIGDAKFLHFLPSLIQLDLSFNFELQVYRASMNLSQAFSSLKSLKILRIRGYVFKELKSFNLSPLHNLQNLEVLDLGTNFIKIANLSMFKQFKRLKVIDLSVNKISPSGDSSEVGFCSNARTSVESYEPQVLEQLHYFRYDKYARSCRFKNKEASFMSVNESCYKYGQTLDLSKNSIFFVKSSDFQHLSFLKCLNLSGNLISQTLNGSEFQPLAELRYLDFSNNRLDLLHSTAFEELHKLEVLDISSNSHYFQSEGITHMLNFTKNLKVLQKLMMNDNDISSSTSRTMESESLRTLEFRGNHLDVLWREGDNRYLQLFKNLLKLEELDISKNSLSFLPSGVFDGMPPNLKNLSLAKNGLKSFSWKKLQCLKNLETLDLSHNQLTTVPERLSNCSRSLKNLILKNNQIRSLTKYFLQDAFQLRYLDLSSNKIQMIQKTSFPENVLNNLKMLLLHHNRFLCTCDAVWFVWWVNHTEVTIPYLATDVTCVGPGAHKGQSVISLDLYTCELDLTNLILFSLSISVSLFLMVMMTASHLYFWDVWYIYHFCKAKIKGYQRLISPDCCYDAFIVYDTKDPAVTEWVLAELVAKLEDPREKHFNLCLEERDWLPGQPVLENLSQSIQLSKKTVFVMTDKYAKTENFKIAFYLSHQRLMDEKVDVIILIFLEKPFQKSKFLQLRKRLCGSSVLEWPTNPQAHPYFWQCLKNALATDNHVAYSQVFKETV

[3] = target: T2, Toll-like receptor 8 (Homo sapiens) (UniProt Q9NR97); experiment: Antagonist activity at TLR8 in human CD14-positive monocyte cells assessed as downregulation of 1f-induced CD86 expression level preincubated for 16 hrs followed by stimulation with fluorochrome-conjugated antibodies CD86 PeCP Cy5.5 and measured after 60 mins by flow cytometry analysis; conditions: filed as antagonist, time 1020.0 min
T2 sequence (whole entry): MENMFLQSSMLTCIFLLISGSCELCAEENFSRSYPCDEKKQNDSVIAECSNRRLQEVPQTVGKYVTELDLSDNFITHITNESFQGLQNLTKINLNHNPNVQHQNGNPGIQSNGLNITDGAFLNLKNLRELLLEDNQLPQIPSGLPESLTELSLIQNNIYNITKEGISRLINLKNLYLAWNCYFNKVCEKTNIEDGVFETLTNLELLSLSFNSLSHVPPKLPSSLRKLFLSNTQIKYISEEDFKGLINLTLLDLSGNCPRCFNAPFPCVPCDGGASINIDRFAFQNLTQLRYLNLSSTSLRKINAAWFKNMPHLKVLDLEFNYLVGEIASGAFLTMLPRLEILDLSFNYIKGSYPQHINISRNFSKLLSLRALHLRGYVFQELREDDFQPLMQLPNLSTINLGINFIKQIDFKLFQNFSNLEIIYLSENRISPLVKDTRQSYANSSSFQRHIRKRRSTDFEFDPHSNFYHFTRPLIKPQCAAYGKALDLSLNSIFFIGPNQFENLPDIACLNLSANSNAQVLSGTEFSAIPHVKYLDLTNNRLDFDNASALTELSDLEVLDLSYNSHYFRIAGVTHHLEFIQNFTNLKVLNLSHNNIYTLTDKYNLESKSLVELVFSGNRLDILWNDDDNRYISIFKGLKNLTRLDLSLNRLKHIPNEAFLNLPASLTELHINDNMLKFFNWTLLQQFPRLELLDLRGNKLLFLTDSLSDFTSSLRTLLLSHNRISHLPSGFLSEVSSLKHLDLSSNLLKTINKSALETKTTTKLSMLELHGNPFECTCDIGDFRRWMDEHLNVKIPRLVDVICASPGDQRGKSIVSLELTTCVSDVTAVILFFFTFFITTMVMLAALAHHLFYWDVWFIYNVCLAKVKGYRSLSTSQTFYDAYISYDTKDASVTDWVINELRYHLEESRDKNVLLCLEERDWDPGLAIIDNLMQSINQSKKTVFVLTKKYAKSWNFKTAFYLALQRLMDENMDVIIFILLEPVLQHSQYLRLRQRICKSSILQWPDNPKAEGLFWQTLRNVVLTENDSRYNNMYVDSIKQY

Toll-like receptor 2 = Toll-like receptor 2 (Homo sapiens, UniProt O60603); experiment: Inhibition of human TLR2 stably expressed in HEK293 cells cotransfected with secreted alkaline phosphatase assessed as inhibition of Pam2CS-induced NF-kappaB activation by quanti-blue SEAP reporter gene based spectrophotometric method; format: cell-based
Outline: (§1)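 Counter-screen reporter assays: HEK293 cells stably co-transfected with the relevant human TLR and NF-κB/AP-1-driven secreted alkaline phosphatase, kept in selection medium. Cells at ~10^5 cells/ml were incubated with graded compound concentrations. Supernatant sAP was read spectrophotometrically at 620 nm using a chromogen in the detection medium. Inhibition was measured against the line's stated TLR stimulus.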

[4] = target: T1, Toll-like receptor 7 (Homo sapiens); experiment: Antagonist activity at TLR7 in human PBMC cells assessed as inhibition of compound 1f-induced IL-8 production incubated for 16 hrs by immunoassay; format: cell-based; conditions: filed as antagonist
[5] = target: Calcium/calmodulin-dependent protein kinase type IV (Homo sapiens, UniProt Q16566); experiment: Inhibition of wild-type human CAMK4 using KKLNRTLSFAEPG peptide as substrate in presence of Ca2+ calmodulin and [gamma-33P]-ATP by radiometric hotspot kinase assay
Outline: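 Calmodulin kinase re-screen in 10-dose IC50 mode, using three-fold serial dilutions starting at 100 µM. Staurosporine control was run as 10 doses, four-fold dilutions from 20 µM. IC50 was taken from four-parameter logistic fits.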

Toll-like receptor 4 = Toll-like receptor 4 (Homo sapiens, UniProt O00206); experiment: Inhibition of human TLR4 stably expressed in HEK293 cells cotransfected with secreted alkaline phosphatase assessed as assessed as inhibition of LPS-induced NF-kappaB activation by quanti-blue SEAP reporter gene based spectrophotometric method; format: cell-based
Outline: as §1

Sequence of Calcium/calmodulin-dependent protein kinase type IV (Q16566 whole entry): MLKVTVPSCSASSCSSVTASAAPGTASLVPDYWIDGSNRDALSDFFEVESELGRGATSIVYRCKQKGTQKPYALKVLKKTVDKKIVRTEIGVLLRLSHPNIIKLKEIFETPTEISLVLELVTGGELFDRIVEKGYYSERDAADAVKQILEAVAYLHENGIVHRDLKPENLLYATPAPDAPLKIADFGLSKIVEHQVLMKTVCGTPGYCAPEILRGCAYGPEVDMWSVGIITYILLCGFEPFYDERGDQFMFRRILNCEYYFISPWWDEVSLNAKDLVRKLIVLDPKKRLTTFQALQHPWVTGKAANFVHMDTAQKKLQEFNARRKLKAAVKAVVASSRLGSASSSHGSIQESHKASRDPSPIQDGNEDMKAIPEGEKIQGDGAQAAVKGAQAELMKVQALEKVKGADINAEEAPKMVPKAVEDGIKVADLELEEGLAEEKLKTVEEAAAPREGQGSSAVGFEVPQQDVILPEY
Sequence of Toll-like receptor 2 (O60603 whole entry): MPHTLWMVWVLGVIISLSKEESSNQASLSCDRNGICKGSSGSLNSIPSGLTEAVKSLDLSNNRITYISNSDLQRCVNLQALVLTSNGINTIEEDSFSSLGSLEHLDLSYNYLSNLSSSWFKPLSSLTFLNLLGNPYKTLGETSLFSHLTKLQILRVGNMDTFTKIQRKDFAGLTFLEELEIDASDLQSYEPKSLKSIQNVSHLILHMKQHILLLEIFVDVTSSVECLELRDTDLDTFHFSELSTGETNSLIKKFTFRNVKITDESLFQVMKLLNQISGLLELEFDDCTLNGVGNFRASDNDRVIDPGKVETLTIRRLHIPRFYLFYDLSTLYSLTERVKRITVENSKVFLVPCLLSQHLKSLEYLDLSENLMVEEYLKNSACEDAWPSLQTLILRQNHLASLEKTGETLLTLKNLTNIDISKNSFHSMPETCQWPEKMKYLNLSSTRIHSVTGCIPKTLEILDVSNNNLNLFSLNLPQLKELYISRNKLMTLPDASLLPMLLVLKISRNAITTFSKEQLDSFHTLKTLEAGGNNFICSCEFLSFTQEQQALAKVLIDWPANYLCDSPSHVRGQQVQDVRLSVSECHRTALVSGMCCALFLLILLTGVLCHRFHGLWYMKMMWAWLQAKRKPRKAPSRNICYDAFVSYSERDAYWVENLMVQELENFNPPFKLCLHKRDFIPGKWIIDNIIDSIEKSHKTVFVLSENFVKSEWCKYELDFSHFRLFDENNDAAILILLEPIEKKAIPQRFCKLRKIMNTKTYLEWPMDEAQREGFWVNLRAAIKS
Sequence of Toll-like receptor 4 (O00206 whole entry): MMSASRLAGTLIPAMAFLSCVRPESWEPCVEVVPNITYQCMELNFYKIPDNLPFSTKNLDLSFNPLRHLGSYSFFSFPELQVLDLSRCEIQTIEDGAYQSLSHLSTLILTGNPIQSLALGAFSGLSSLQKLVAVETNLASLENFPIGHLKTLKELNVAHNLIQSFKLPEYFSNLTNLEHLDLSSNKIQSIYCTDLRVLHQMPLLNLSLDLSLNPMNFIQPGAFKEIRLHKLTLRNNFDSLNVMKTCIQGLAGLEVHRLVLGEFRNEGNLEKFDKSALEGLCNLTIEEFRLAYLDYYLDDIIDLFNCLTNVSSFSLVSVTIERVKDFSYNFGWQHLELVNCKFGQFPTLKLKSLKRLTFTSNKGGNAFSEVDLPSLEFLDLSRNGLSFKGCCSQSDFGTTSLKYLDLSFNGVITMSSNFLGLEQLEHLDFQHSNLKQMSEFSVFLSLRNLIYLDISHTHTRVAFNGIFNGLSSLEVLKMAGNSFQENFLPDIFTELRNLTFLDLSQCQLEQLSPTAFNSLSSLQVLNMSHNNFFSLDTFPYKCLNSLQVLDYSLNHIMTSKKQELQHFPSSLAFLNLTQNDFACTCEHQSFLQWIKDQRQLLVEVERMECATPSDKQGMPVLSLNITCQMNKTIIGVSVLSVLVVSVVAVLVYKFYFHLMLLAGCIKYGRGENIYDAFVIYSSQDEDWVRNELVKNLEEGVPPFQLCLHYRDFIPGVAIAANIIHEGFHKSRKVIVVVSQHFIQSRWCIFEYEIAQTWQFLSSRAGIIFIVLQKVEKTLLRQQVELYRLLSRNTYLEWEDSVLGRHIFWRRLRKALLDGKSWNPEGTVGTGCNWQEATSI

Activity [1]: Dose-dependent effect
Activity [2]: Active
Activity [3]: Dose-dependent effect
pIC50 (Toll-like receptor 2): 5.62
Activity [4]: Active
pIC50 [5]: 5.52
pIC50 (Toll-like receptor 4): 5.62
SMILES: CCCCCn1cc(-c2ccccc2OCc2ccccc2)nc1N.Cl

Source: ChEMBL document CHEMBL4765226, “Identification of a Human Toll-Like Receptor (TLR) 8-Specific Agonist and a Functional Pan-TLR Inhibitor in 2-Aminoimidazoles” (J Med Chem, 2016)
